Converted amounts (≈) assume the structure as drawn. The source made the active and inactive calls. Residues, ends and D or L forms follow the SMILES beside them. *: point of attachment. NHBn = c1ccc(CN*)cc1

In one series the test system is Cryptococcus neoformans. The series can be described thus: Antifungal activity against Cryptococcus neoformans ATCC 90113 after 70 to 74 hrs by alamar blue dye based CLSI method. It counts as functional.
A further series relates to SK-OV-3. The series can be described thus: Cytotoxicity against human SKOV3 cells assessed as reduction in cell viability after 48 hrs by neutral red uptake assay. The note with it: sk-ov-3, 48 h. It counts as cell-based. A digest of the protocol:
(§1)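 Cells seeded at 25 000 per well and grown 24 h to confluence, then exposed to peptides up to 10 μg/mL for 48 h; viability by modified neutral red uptake; doxorubicin positive control, DMSO negative control.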

Another series deals with SK-MEL. The series can be described thus: Cytotoxicity against human SK-MEL cells assessed as reduction in cell viability after 48 hrs by neutral red uptake assay. It counts as cell-based. Summed up: as §1
For a further series, the system named is BT-549. Briefly: Cytotoxicity against human BT549 cells assessed as reduction in cell viability after 48 hrs by neutral red uptake assay. It counts as cell-based. As to conditions: bt-549, 48 h. Summed up: as §1
The subject of a further series is LLC-PK1. Briefly: Cytotoxicity against pig LLC-PK1 cells assessed as reduction in cell viability after 48 hrs by neutral red uptake assay. It counts as cell-based, Sus scrofa. The note with it: llc-pk1, 48 h. A digest of the protocol:
as §1

For a further series, the system named is Vero. Briefly: Cytotoxicity against African green monkey Vero cells assessed as reduction in cell viability after 48 hrs by neutral red uptake assay. As to conditions: chlorocebus sabaeus. It counts as cell-based. Summed up: as §1
Series [1] can be described thus: Selectivity index, ratio of cytotoxicity against human SKOV3 cells to IC50 for Cryptococcus neoformans ATCC 90113. Type of series: toxicity, cell-based. The note with it: read-out: Selectivity Index.
Series [2] can be described thus: Selectivity index, ratio of cytotoxicity against human SK-MEL cells to IC50 for Cryptococcus neoformans ATCC 90113. Type of series: toxicity, cell-based. The note with it: read-out: Selectivity Index.
A short description of series [3]: Selectivity index, ratio of cytotoxicity against human BT549 cells to IC50 for Cryptococcus neoformans ATCC 90113. Type of series: toxicity, cell-based. The note with it: read-out: Selectivity Index.
Series [4] can be described thus: Selectivity index, ratio of cytotoxicity against pig LLC-PK1 cells to IC50 for Cryptococcus neoformans ATCC 90113. It counts as toxicity, cell-based. The note with it: read-out: Selectivity Index.
Series [5] is described as follows: Selectivity index, ratio of cytotoxicity against African green monkey VERO cells to IC50 for Cryptococcus neoformans ATCC 90113. Type of series: toxicity, cell-based. As to conditions: read-out: Selectivity Index.
Another series deals with Escherichia coli. The series can be described thus: Antibacterial activity against Escherichia coli ATCC 35218 after 16 to 20 hrs by alamar blue dye based CLSI method. It counts as functional. Background: The colour change of resazurin is a common sign of viable cells or microbes.
A further series concerns Candida. The series can be described thus: Antifungal activity against Candida. It counts as functional.
The next series concerns Aspergillus. Briefly: Antifungal activity against Aspergillus. Type of series: functional.

`N[C@@H](Cc1c[nH]c(-c2ccc(-c3ccccc3)cc2)n1)C(=O)N[C@@H](Cc1c[nH]c2ccccc12)C(=O)N[C@@H](Cc1c[nH]c(-c2ccc(-c3ccccc3)cc2)n1)C(=O)NCc1ccccc1`: it took 1.4 µg/mL (≈ 1.61 µM) to reach half-maximal inhibition in the series on Cryptococcus neoformans (IC50). Besides, the MFC – broadly, the smallest concentration meeting the test's criterion for killing the fungus – against Cryptococcus neoformans was 2.5 µg/mL (≈ 2.87 µM). 2.5 µg/mL (≈ 2.87 µM) was the least that counted as inhibitory with Cryptococcus neoformans (MIC). For the same compound, the Activity in the series on SK-OV-3, in the series on SK-MEL, in the series on BT-549, with LLC-PK1 and in the series on Vero was above 10 µg/mL in each case. Moreover, the selectivity ratio in [1], in series [2], in [3], in [4] and in series [5] was above 7.1 in each case. The outcome with Escherichia coli, in the series with Candida and in the series on Aspergillus was inactive.

For the compound `COc1ccc(-c2nc(C[C@H](NC(=O)[C@H](Cc3c[nH]c4ccccc34)NC(=O)[C@@H](N)Cc3c[nH]c(-c4ccc(OC)cc4)n3)C(=O)NCc3ccccc3)c[nH]2)cc1`, the IC50 (usually the concentration needed to halve the response being measured) with Cryptococcus neoformans is 7.2 µg/mL (≈ 9.23 µM). This compound also gave an MFC against Cryptococcus neoformans above 20 µg/mL. Moreover, in the series on Cryptococcus neoformans, the MIC – broadly, the smallest concentration in the dilution series that meets the test's criterion for growth inhibition – is above 20 µg/mL. Besides, the Activity with SK-OV-3, with SK-MEL, with BT-549, in the series with LLC-PK1 and in the series on Vero was above 10 µg/mL in each case. The selectivity ratio in series [1], in series [2], in [3], in [4] and in series [5] was above 1.4 in each case. Besides, the outcome with Escherichia coli, in the series with Candida and in the series with Aspergillus was inactive.

`COC(=O)[C@H](Cc1c[nH]cn1)NC(=O)[C@H](Cc1c[nH]c2ccccc12)NC(=O)[C@@H](N)Cc1c[nH]cn1` (H-His-Trp-His-OMe) displayed a concentration for half-maximal inhibition (IC50) in the series on Cryptococcus neoformans of 9.81 µg/mL (≈ 19.9 µM). In addition, the MFC in the series on Cryptococcus neoformans was 20 µg/mL (≈ 40.6 µM). The same compound returned an MIC in the series with Cryptococcus neoformans of 20 µg/mL (≈ 40.6 µM). The Activity in the series on SK-OV-3, in the series with SK-MEL, in the series on BT-549, in the series on LLC-PK1 and in the series on Vero was above 10 µg/mL each time. For the same compound, the selectivity ratio in series [1], in [2], in series [3], in [4] and in [5] was above 1 throughout. Further, the result in the series on Escherichia coli, with Candida and with Aspergillus was inactive.

In the series on Cryptococcus neoformans, `Cc1ccc(-c2nc(C[C@H](NC(=O)OC(C)(C)C)C(=O)N[C@@H](Cc3c[nH]c4ccccc34)C(=O)N[C@@H](Cc3c[nH]c(-c4ccc(C)cc4)n3)C(=O)NCc3ccccc3)c[nH]2)cc1` displayed an IC50 of 12.6 µg/mL (≈ 14.9 µM). In the series on Cryptococcus neoformans, this compound had an MFC above 20 µg/mL. In the series with Cryptococcus neoformans, this compound yielded an MIC above 20 µg/mL. The Activity with SK-OV-3, in the series on SK-MEL, in the series with BT-549, with LLC-PK1 and with Vero was above 10 µg/mL throughout. For the same compound, the result with Escherichia coli, in the series on Candida and in the series with Aspergillus was inactive.

With `COC(=O)[C@H](Cc1c[nH]c(-c2ccccc2)n1)NC(=O)[C@H](Cc1c[nH]c2ccccc12)NC(=O)[C@H](Cc1c[nH]c(-c2ccccc2)n1)NC(=O)OC(C)(C)C`, half-maximal inhibition in the series with Cryptococcus neoformans (IC50) was put at 9.14 µg/mL (≈ 12.3 µM). In the series on Cryptococcus neoformans, this compound had an MFC above 20 µg/mL. Besides, the MIC against Cryptococcus neoformans was above 20 µg/mL. Further, the Activity in the series with SK-OV-3, with SK-MEL, in the series on BT-549, in the series on LLC-PK1 and in the series with Vero was above 10 µg/mL each time. In addition, the selectivity ratio in [1], in series [2], in [3], in series [4] and in series [5] was above 1.1 each time. In addition, the outcome in the series with Escherichia coli, in the series on Candida and in the series on Aspergillus was inactive.

On to `N[C@@H](Cc1cnc[nH]1)C(=O)N[C@@H](Cc1c[nH]c2ccccc12)C(=O)N[C@@H](Cc1cnc[nH]1)C(=O)NCc1ccccc1` (H-His-Trp-His-NHBn), for which the MFC against Cryptococcus neoformans was 10 µg/mL (≈ 17.6 µM). The MIC in the series on Cryptococcus neoformans came out at 10 µg/mL (≈ 17.6 µM). Moreover, the Activity in the series on SK-OV-3, in the series with SK-MEL, in the series on BT-549, with LLC-PK1 and in the series with Vero was above 10 µg/mL each time. Also, the selectivity ratio in series [1], in series [2], in [3], in series [4] and in series [5] was above 1.2 in each case. The outcome in the series with Escherichia coli, in the series on Candida and in the series with Aspergillus was inactive.

Take `CC(C)(C)OC(=O)N[C@@H](Cc1c[nH]c(-c2ccc(C(C)(C)C)cc2)n1)C(=O)N[C@@H](Cc1c[nH]c2ccccc12)C(=O)N[C@@H](Cc1c[nH]c(-c2ccc(C(C)(C)C)cc2)n1)C(=O)NCc1ccccc1`: the IC50 in the series with Cryptococcus neoformans is above 20 µg/mL. Also, the Activity with SK-OV-3, with SK-MEL, in the series with BT-549, in the series on LLC-PK1 and in the series with Vero was above 10 µg/mL in each case. The outcome in the series on Escherichia coli, with Candida and in the series on Aspergillus was inactive.

Turning to `CC(C)(C)OC(=O)N[C@@H](Cc1c[nH]c(-c2ccc(-c3ccccc3)cc2)n1)C(=O)N[C@@H](Cc1c[nH]c2ccccc12)C(=O)N[C@@H](Cc1c[nH]c(-c2ccc(-c3ccccc3)cc2)n1)C(=O)NCc1ccccc1`, the IC50 with Cryptococcus neoformans was above 20 µg/mL. Moreover, the Activity in the series on SK-OV-3, with SK-MEL, in the series on BT-549, with LLC-PK1 and in the series on Vero was above 10 µg/mL in each case. For the same compound, the result with Escherichia coli, with Candida and in the series on Aspergillus was inactive.

On to `COC(=O)[C@H](Cc1c[nH]c(-c2ccc(-c3ccccc3)cc2)n1)NC(=O)[C@H](Cc1c[nH]c2ccccc12)NC(=O)[C@H](Cc1c[nH]c(-c2ccc(-c3ccccc3)cc2)n1)NC(=O)OC(C)(C)C`, for which the IC50 in the series with Cryptococcus neoformans was above 20 µg/mL. Further, the Activity with SK-OV-3, with SK-MEL, with BT-549, in the series on LLC-PK1 and in the series on Vero was above 10 µg/mL each time. Moreover, the result with Escherichia coli, in the series with Candida and with Aspergillus was inactive.

For the origin of these results see ChEMBL document CHEMBL4011658 (J Med Chem, 2017).
